Measurements taken from ChEMBL document CHEMBL1157296, “Cytotoxic and antimicrobial benzophenones from the leaves of Tovomita longifolia” (2006).
Values after ≈ are worked out from the molar mass of the structure shown. Active and inactive are the calls of the source. The calls are words filed in the database; no cut-off is given here.

How the values were obtained:
Assay type in all cases: functional
[1] = tested on: Mycolicibacterium smegmatis; experiment: Antimicrobial activity against Mycobacterium smegmatis ATCC 607
[2] = tested on: NCI-H460; experiment: Cytotoxicity against human H460 cells
Method in brief: (§1)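 Human cancer cell lines of breast (MCF-7), CNS (SF-268) and lung (H-460) origin were tested by the Monks et al. method. All three lines were used throughout to monitor fractions and isolated compounds.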

[3] = tested on: Klebsiella pneumoniae; experiment: Antimicrobial activity against Klebsiella pneumoniae ATCC 10031
[4] = tested on: Salmonella enterica subsp. enterica serovar Gallinarum; experiment: Antimicrobial activity against Salmonella gallinarum ATCC 9184
[5] = tested on: Escherichia coli; experiment: Antimicrobial activity against Escherichia coli ATCC 9637
[6] = tested on: Staphylococcus aureus; experiment: Antimicrobial activity against Staphylococcus aureus ATCC 6538
[7] = tested on: SF-268; experiment: Cytotoxicity against human SF268 cells; method in brief: as §1
[8] = tested on: Candida albicans; experiment: Antimicrobial activity against Candida albicans ATCC 10231
[9] = tested on: MCF7; experiment: Cytotoxicity against human MCF7 cells; method in brief: as §1
[10] = tested on: Pseudomonas aeruginosa; experiment: Antimicrobial activity against Pseudomonas aeruginosa ATCC 27853

Compound	MIC [1] [µg/mL]	GI50 [2] [µg/mL]	Activity [3]	Activity [4]	Activity [5]	MIC [6] [µg/mL]	GI50 [7] [µg/mL]	Activity [8]	GI50 [9] [µg/mL]	Activity [10]	MIC [3] [µg/mL]	MIC [4] [µg/mL]	MIC [10] [µg/mL]	Activity [6]	Activity [1]	Activity [2]	Activity [7]	Activity [9]	MIC [5] [µg/mL]
CC(C)=CCC/C(C)=C/COc1cc(O)c(C(=O)c2ccccc2)c(O)c1	12.5 (≈ 34.1 µM)	4.4 (≈ 12 µM)	inactive	inactive	inactive	12.5 (≈ 34.1 µM)	2 (≈ 5.46 µM)	inactive	4.8 (≈ 13.1 µM)	inactive	–	–	–	–	–	–	–	–	–
CC1(C)CCC[C@]2(C)Oc3c(c(O)cc(O)c3C(=O)c3ccccc3)C[C@@H]12	6.25 (≈ 17.1 µM)	2.1 (≈ 5.73 µM)	–	–	inactive	12.5 (≈ 34.1 µM)	1.7 (≈ 4.64 µM)	inactive	1.8 (≈ 4.91 µM)	–	6.25 (≈ 17.1 µM)	12.5 (≈ 34.1 µM)	12.5 (≈ 34.1 µM)	–	–	–	–	–	–
C=C(CCC=C(C)C)[C@H](O)Cc1c(O)cc(O)c(C(=O)c2ccccc2)c1O	–	7.8 (≈ 20.4 µM)	–	–	–	–	6.5 (≈ 17 µM)	–	6.7 (≈ 17.5 µM)	–	–	–	–	–	–	–	–	–	–
CC(C)=CCC[C@]1(C)Oc2c(c(O)cc(O)c2C(=O)c2ccccc2)C[C@@H]1O	25 (≈ 65.4 µM)	6.5 (≈ 17 µM)	–	inactive	inactive	–	5.6 (≈ 14.6 µM)	inactive	6.8 (≈ 17.8 µM)	inactive	25 (≈ 65.4 µM)	–	–	inactive	–	–	–	–	–
C[C@@H]1[C@H](O)[C@@H](C)/C=C/C=C/C=C/C=C/C=C/C=C/C=C/[C@H](O[C@@H]2O[C@H](C)[C@@H](O)[C@H](N)[C@@H]2O)C[C@@H]2O[C@](O)(C[C@@H](O)C[C@@H](O)[C@H](O)CC[C@@H](O)C[C@@H](O)CC(=O)O[C@H]1C)C[C@H](O)[C@H]2C(=O)O	–	–	inactive	inactive	inactive	–	–	–	–	inactive	–	–	–	inactive	inactive	–	–	–	–
COc1cccc2c1C(=O)c1c(O)c3c(c(O)c1C2=O)C[C@@](O)(C(=O)CO)C[C@@H]3O[C@H]1C[C@H](N)[C@H](O)[C@H](C)O1 [DOXORUBICIN]	–	0.42 (≈ 0.773 µM)	–	–	–	–	0.5 (≈ 0.92 µM)	–	0.38 (≈ 0.699 µM)	–	–	–	–	–	–	–	–	–	–
C=C(C)[C@H](O)CC/C(C)=C/Cc1c(O)cc(O)c(C(=O)c2ccccc2)c1O	–	–	–	–	–	–	–	–	–	–	–	–	–	–	–	inactive	inactive	inactive	–
CC(C)=CCC/C(C)=C/Cc1c(O)cc(O)c(C(=O)c2ccccc2)c1O	50 (≈ 136 µM)	–	inactive	inactive	inactive	–	–	inactive	–	inactive	–	–	–	inactive	–	inactive	inactive	inactive	–
CN[C@@H]1[C@H](O[C@H]2[C@H](O[C@H]3[C@H](O)[C@@H](O)[C@H](N=C(N)N)[C@@H](O)[C@@H]3N=C(N)N)O[C@@H](C)[C@]2(O)C=O)O[C@@H](CO)[C@H](O)[C@H]1O.CN[C@@H]1[C@H](O[C@H]2[C@H](O[C@H]3[C@H](O)[C@@H](O)[C@H](N=C(N)N)[C@@H](O)[C@@H]3N=C(N)N)O[C@@H](C)[C@]2(O)C=O)O[C@@H](CO)[C@H](O)[C@H]1O.O=S(=O)(O)O.O=S(=O)(O)O.O=S(=O)(O)O [STREPTOMYCIN SULFATE]	12.5	–	–	–	–	12.5	–	inactive	–	–	3.12	3.12	1.56	–	–	–	–	–	6.25
